Assay outcomes (PubChem)
TAAR1 ag – human TAAR1 agonism; CHO RD-HGA16 TAAR1, Fluo-8 calcium fluorescence; vehicle wells 0%, saturating PEA agonist 100%; activation, % at 3 µM; 360,000 compounds, 0.99% hits; AID 624467;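 active = activation above the mean activation of all test compounds in the run plus 3 SD, cut at about 38% in these data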
Target sequence (Q96RJ0 whole entry, looked up): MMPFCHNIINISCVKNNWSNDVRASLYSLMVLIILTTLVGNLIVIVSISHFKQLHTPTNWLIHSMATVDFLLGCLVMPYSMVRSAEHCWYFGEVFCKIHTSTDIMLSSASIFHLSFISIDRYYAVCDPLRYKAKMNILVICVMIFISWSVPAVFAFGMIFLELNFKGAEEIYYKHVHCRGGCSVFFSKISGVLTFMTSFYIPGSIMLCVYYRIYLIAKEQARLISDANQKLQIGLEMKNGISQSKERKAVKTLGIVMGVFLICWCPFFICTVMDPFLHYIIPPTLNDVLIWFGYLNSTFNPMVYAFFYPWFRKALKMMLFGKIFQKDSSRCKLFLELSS
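Assay system – CHO-derived RD-HGA16 cells with stable Gα16 and human TAAR1 · Compound dosing – one-point dosing at 3 µM (nominal) · Incubation – 17-24 h seeding, 75 min 37 °C dye, 30 min RT · Measured by – kinetic Fluo-8 calcium fluorescence · Control set – DMSO vehicle as 0%, PEA at EC100 as 100% · Repeats – single well for each compound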
CHRM1 antagonist – blocks human M1 muscarinic receptor. P11229. 360,000 compounds, 1.3% hits. inhibition, % at 3 µM. AID 588852. CHO-K1 hM1, Fluo-8 calcium fluorescence, ACh EC80 antagonist;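 active = percent inhibition above its own plate's cutoff, namely the mean of that plate's compound wells plus 3 SD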;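 also: peak over basal fluorescence ratio during 140 s after agonist addition; 0% = ACh EC80 plus DMSO and 100% = DMSO alone without agonist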
TAAR1 antagonist – human TAAR1 antagonism; inhibition, % at 3 µM; CHO RD-HGA16 TAAR1, Fluo-8 calcium fluorescence, antagonist; Q96RJ0; 360,000 compounds, 1.5% hits;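 active = inhibition above a per-plate cutoff, the mean inhibition of test compounds on that plate plus 3 SD, cut at about 49% in these data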;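 also: 0% = DMSO plus EC80 beta-PEA response and 100% = DMSO alone without agonist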
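Assay system: CHO-derived RD-HGA16 cells stably expressing human TAAR1 plus Gα16. Timing: 140 s kinetic read after compound, 140 s after agonist. Technique: kinetic Fluo-8 calcium fluorescence measurement. Measure: % inhibition of agonist calcium response.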
m5-HT2A agonist – agonists of mouse serotonin 5-HT2A receptor (HTR2A); P35363; 360,000 compounds, 0.66% hits; activation, % at 7.6 µM; CHO-K1 mHTR2A beta-arrestin complementation, luminescence; percent of 30 µM serotonin response;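 active = activation above a run cutoff, the mean activation of all tested compounds plus 3 SD, cut at about 14% in these data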;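 also: 0% = plate median of compound wells and 100% = 30 µM serotonin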
M1 PAM – potentiates human M1 receptor response to acetylcholine | activation, % at 3 µM | P11229 | 360,000 compounds, 0.088% hits | CHO-K1 hM1, Fluo-8 calcium fluorescence, ACh EC20; 0% = ACh EC20, 100% = maximal ACh; in the data active = activation above about 19%, passing the limit was not always enough
M1 ag – agonists of human M1 muscarinic receptor; activation, % at 3 µM; 360,000 compounds, 0.33% hits; P11229; CHO-K1 hM1, Fluo-8 calcium fluorescence, agonist mode; 0% DMSO, 100% acetylcholine EC100;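 active = activation above the run's mean compound activation plus 3 SD, cut at about 16% in these data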;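 also: peak over basal fluorescence ratio within a 140 s kinetic read after compound addition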
nonsel antag count – counter-screen for TAAR1 antagonists: nonselective antagonists; shares compounds with TAAR1 antagonist; counterscreen cell line, calcium fluorescence, antagonist mode; inhibition, % at 3 µM; 2,400 compounds, 77% hits; AID 651780; in the data active = inhibition above about 22%;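 also: CHO-Ga16 host cells stimulated with ATP at an EC80 level; 0% = agonist EC80 plus vehicle and 100% = vehicle without agonist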
TAAR1 ant conf – human TAAR1 antagonism, confirmed; inhibition, % at 3 µM; AID 651785; 2,400 compounds, 40% hits; TAAR1-expressing cells, fluorescence antagonist read-out; shares compounds with TAAR1 antagonist; in the data active = inhibition above about 49%;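 also: CHO-Ga16 host cells challenged with agonist PEA near its EC80; 0% = agonist at EC80 plus vehicle and 100% = vehicle with no agonist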
Ga16 nonsel ag – nonselective Ga16 agonism, counter-screen; activation, % at 3 µM; Ga16-expressing cells, calcium fluorescence, agonist counterscreen; shares compounds with TAAR1 antagonist; 2,400 compounds, 18% hits; in the data active = activation above about 12%;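 also: 0% = vehicle wells and 100% = saturating stimulus response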
TAAR1 ag count – counter-screen for human TAAR1 antagonists: TAAR1 agonists. shares compounds with TAAR1 antagonist. hTAAR1 cell line, fluorescence activation, agonist mode. activation, % at 3 µM. 2,400 compounds, 2% hits; in the data active = activation above about 37%;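 also: CHO cells stably expressing TAAR1 with calcium dye readout; 0% = DMSO vehicle and 100% = full agonist response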
Starred values were filed as active, the others as inactive. The list is not random: actives were taken first. Their share in the collection is about 3.9%.

For CC(C)(C)OC(=O)NCCCCCNC(=O)c1[nH]cnc1C(=O)Nc1ccc(Cl)cc1 the results were TAAR1 ag 15.0, CHRM1 antagonist 11.3, TAAR1 antagonist 55.3*, m5-HT2A agonist -4.8, M1 PAM -2.1, M1 ag -2.4, nonsel antag count 26.5*, TAAR1 ant conf 41.9, Ga16 nonsel ag 4.7 and TAAR1 ag count 3.4.
`Cc1onc(-c2c(F)cccc2Cl)c1C(=O)Nc1cccc(S(=O)(=O)N2CCOCC2)c1` gave TAAR1 ag 14.1, CHRM1 antagonist -9.4, TAAR1 antagonist 50.4*, m5-HT2A agonist -3.4, M1 PAM -5.5, M1 ag 1.7, nonsel antag count 26.2*, TAAR1 ant conf 38.5, Ga16 nonsel ag 7.6 and TAAR1 ag count 10.8.
`N#CCNc1ccc([N+](=O)[O-])cc1C#N` gave TAAR1 ag 3.4, CHRM1 antagonist -1.5, TAAR1 antagonist -18.9, m5-HT2A agonist -3.4, M1 PAM 2.2 and M1 ag -3.9.
Screening C[C@@H]1CN(C(=O)OC(C)(C)C)CCN1c1ccc(Br)c(C#N)c1 returned TAAR1 ag -2.0 and TAAR1 antagonist 34.4.
`CC1Nc2ncnc(N3CCN(c4ccccc4)CC3)c2N(Cc2ccccc2)C1=O` (configuration not stated) gave TAAR1 ag 24.0, CHRM1 antagonist 1.3, TAAR1 antagonist 50.4*, m5-HT2A agonist -11.7, M1 PAM 5.3, M1 ag -3.9, nonsel antag count 21.7*, TAAR1 ant conf 35.3, Ga16 nonsel ag 7.1 and TAAR1 ag count 12.6.
For COc1cc2c(cc1OC)/C(=C/C(=O)c1cccc([N+](=O)[O-])c1)NCC2 the results were TAAR1 ag 5.4, CHRM1 antagonist -9.4, TAAR1 antagonist 49.5*, m5-HT2A agonist -3.7, M1 PAM 11.1, M1 ag -5.1, nonsel antag count 25.5*, TAAR1 ant conf 29.4, Ga16 nonsel ag 4.6 and TAAR1 ag count -0.1.
O=C(c1ccccc1)c1ccc2nc(-c3ccc(NC(=O)c4ccccc4F)cc3)[nH]c2c1 was read as TAAR1 ag 20.6, CHRM1 antagonist 13.4, TAAR1 antagonist 59.2*, m5-HT2A agonist 0.5, M1 PAM -8.8, M1 ag -1.2, nonsel antag count 28.6*, TAAR1 ant conf 59.1*, Ga16 nonsel ag 8.9 and TAAR1 ag count 6.8.
`C[C@H](CO)N1C[C@H](C)[C@@H](CN(C)C(=O)NC2CCCCC2)Oc2c(NC(=O)Nc3ccc(C(F)(F)F)cc3)cccc2C1=O` gave TAAR1 ag 24.0, CHRM1 antagonist -3.5, TAAR1 antagonist 41.9, m5-HT2A agonist 9.1, M1 PAM 3.4 and M1 ag -7.9.
CCOC(=O)C1=CN(Cc2cccc(-c3cccnc3)c2)S(=O)(=O)N(C)C1C (configuration not stated) was read as TAAR1 ag 3.5, CHRM1 antagonist 0.9, TAAR1 antagonist 49.4*, m5-HT2A agonist -2.5, M1 PAM -12.1, M1 ag 0.8, nonsel antag count 21.5*, TAAR1 ant conf 24.7, Ga16 nonsel ag 4.4 and TAAR1 ag count -0.2.
O=C(NCc1ccc(F)cc1)c1cccc2c1C(=O)c1ccc(N3CCOCC3)cc1S2(=O)=O was read as TAAR1 ag 35.5, CHRM1 antagonist 7.8, TAAR1 antagonist 55.5*, m5-HT2A agonist 12.4, M1 PAM -7.1, M1 ag 1.3, nonsel antag count 27.4*, TAAR1 ant conf 45.4, Ga16 nonsel ag 9.2 and TAAR1 ag count 6.9.
`O=C(Nc1ccc(N2CCN(C(=O)c3ccccc3)CC2)cc1)c1cc2ccccc2o1` gave TAAR1 ag 14.8, CHRM1 antagonist 9.4, TAAR1 antagonist 77.0*, m5-HT2A agonist 0.3, M1 PAM -13.7, M1 ag 1.4, nonsel antag count 44.0*, TAAR1 ant conf 62.0*, Ga16 nonsel ag 9.8 and TAAR1 ag count 14.1.
For CCOC(=O)C1C(=O)C=C(c2ccccc2)CC1c1ccccc1 (configuration not stated) the results were TAAR1 ag 4.0, CHRM1 antagonist 5.4, TAAR1 antagonist 58.8*, m5-HT2A agonist 1.7, M1 PAM -10.6, M1 ag -4.0, nonsel antag count 29.5*, TAAR1 ant conf 40.4, Ga16 nonsel ag 3.2 and TAAR1 ag count 0.8.
Screening COc1cccc(OC)c1OCCOc1ccc(C(=O)c2ccccc2)cc1 returned TAAR1 ag 7.5, CHRM1 antagonist 5.4, TAAR1 antagonist 51.6*, m5-HT2A agonist -2.6, M1 PAM -12.6, M1 ag -1.8, nonsel antag count 31.1*, TAAR1 ant conf 58.7*, Ga16 nonsel ag 7.2 and TAAR1 ag count 4.8.
Screening Cc1cccc(/C=C/C(=O)c2cc(Br)ccc(=O)c2O)c1 returned TAAR1 ag 34.7, CHRM1 antagonist -6.5, TAAR1 antagonist 51.2*, m5-HT2A agonist 4.0, M1 PAM 6.8, M1 ag -2.1, nonsel antag count 36.2*, TAAR1 ant conf 27.1, Ga16 nonsel ag 14.4* and TAAR1 ag count 16.8.
For CC(=O)c1ccc(NC(=O)c2ccc(COc3ccccc3[N+](=O)[O-])o2)cc1 the results were CHRM1 antagonist 1.6, m5-HT2A agonist -2.4, M1 PAM -1.3, M1 ag -5.8, nonsel antag count 13.9 and Ga16 nonsel ag 4.3.
Screening CCOCCOC(=O)c1[nH]c2c(c1C)C(=O)CC(c1ccc(OC)c(OC)c1)C2 (configuration not stated) returned TAAR1 ag 20.6, CHRM1 antagonist -0.2, TAAR1 antagonist 28.0, m5-HT2A agonist 0.9, M1 PAM -2.1 and M1 ag 1.7.
Screening COc1ccc(-n2c(SCC(N)=O)nnc2-c2cccnc2)cc1 returned TAAR1 ag 2.0, CHRM1 antagonist -2.7, TAAR1 antagonist -8.0, m5-HT2A agonist -3.9, M1 PAM 5.9 and M1 ag -1.9.
For Cc1cccc(NC(=S)N(C)C)c1C the results were TAAR1 ag 0.8, CHRM1 antagonist -2.4, TAAR1 antagonist -37.7, m5-HT2A agonist 1.4, M1 PAM -1.8 and M1 ag -2.0.
For NC(=S)N/N=C/c1ccc2cccc(OCc3ccccc3)c2n1 the results were TAAR1 ag 4.8, CHRM1 antagonist -10.6, TAAR1 antagonist 29.1, m5-HT2A agonist -1.0, M1 PAM 5.0 and M1 ag 0.7.
